{"source": "paper PMC2761715", "about": "(Molecular cancer therapeutics, 2009)", "type_in_all_cases": "cell-based", "key": {"H929 cells [1]": {"test_system": "H929 cells", "test": "Reactive oxygen species", "conditions": "NAC 10 mM; supplementary data S7"}, "LC3": {"test_system": "LC3", "test": "LC3-I to LC3-II conversion, western blot", "outline": "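H929 or 8226 cells exposed 4 h to test peptide or scrambled peptide (50 µg/ml H929; 100 µg/ml 8226) or 100 uM tunicamycin; NAC arm: H929 at 4 × 10^5 cells/ml, 10 mM NAC 30 min then 50 µg/ml for 4 h. Lysed on ice in NP-40/Tris pH 7.6 buffer with protease/phosphatase inhibitors; 10 µg protein, 8% SDS-PAGE, PVDF blot for LC3-I/II.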"}, "H929 cells [2]": {"test_system": "H929 cells", "test": "Mitochondrial membrane potential", "conditions": "H929, NAC 10 mM 30 min, then HYD1 50 µg/ml 4 hrs; Figure 5C", "outline": "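H929 cells (4 × 10^5 cells/ml) pretreated 30 min with 10 mM NAC, then test compound 50 µg/ml for a further 4 h. Cells stained 15 min with 15 nM DiOC6, PBS-washed and resuspended, then loss of Δψm measured by flow cytometry; n=9.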"}, "8226 cells": {"test_system": "8226 cells", "test": "Cell death analysis, annexin V, FACS", "conditions": "addition of 3-MA, supplemental data S5"}, "H929 cells [3]": {"test_system": "H929 cells", "test": "Neutral comet assay", "conditions": "H929, 6 hours, 50 ug/ml HYD1 or HYDS or 50 ng/ml TRAIL, n=150; Figure 3D", "outline": "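Neutral comet assay on H929 cells given 50 µg/ml test peptide, scrambled peptide, or 50 ng/ml TRAIL (positive control) for 6 h. 5,000 cells pelleted, taken up in PBS agar, layered onto frosted slides and run under neutral conditions. Comet moments measured from 50 images per treatment by CCD camera; n=150.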"}}}
{"compound": "CC(=O)N[C@@H](CS)C(=O)O", "note": "[NAC, N-acetyl-L-cysteine]", "values": [{"measurement": "inhibition of ROS production by NAC", "setting": "H929 cells [1]", "value": "effective in inhibiting the production of ROS"}, {"measurement": "reversal of HYD1-induced increase in LC3-II by NAC", "setting": "LC3; H929, NAC 10 mM 30 min, then HYD1 50 µg/ml 4 hrs, Figure 5D", "value": "completely reversed"}, {"measurement": "reversal of HYD1-induced loss in Δψm by NAC", "setting": "H929 cells [2]", "value": "not reversed by pretreatment with NAC"}]}
{"compound": "Tunicamycin", "values": [{"measurement": "conversion of LC3-I to LC3-II", "setting": "LC3; 4 hour treatment, 50 µg/ml HYD1 for H929, 100 ug/ml for 8226, 100 uM tunicamycin", "value": "increased conversion of LC3-I to LC3-II"}]}
{"compound": "Cn1cnc(N)c2ncnc1-2", "note": "[3-MA, 3-Methyladenine]", "values": [{"measurement": "sensitization to HYD1 induced cell death", "setting": "8226 cells", "value": "sensitized 8226 cells to HYD1 induced cell death"}]}
{"compound": "TRAIL", "values": [{"measurement": "comet moments (double stranded DNA breaks)", "setting": "H929 cells [3]", "value": "significant increase in comet moments"}]}
